This passage reports IC50 and GI50 results from ChEMBL document CHEMBL1144042, “Cytotoxic simplified tubulysin analogues” (J Med Chem, 2008).

In one assay the test system is 1A9. Briefly: Cytotoxicity against human 1A9 cells. The assay is classed as functional, cell-based.
Assay [1] is described as follows: Inhibition of rat brain tubulin polymerization. A digest of the protocol: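 Rat brain tubulin (10 µM) mixed on ice with test compound at 0.5, 1, 2 and 4 µM in 0.8 M sodium glutamate, pH 6.6, with 0.4 mM GTP. Samples then warmed to 33 °C. Polymerization followed over time as optical density at 350 nm. IC50 taken from the concentration series.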
Assay [2] is described as follows: Anticancer activity against multidrug-resistant human KBV1 cells. The assay is classed as functional, cell-based. The note with it: KB-V1.
The subject of another assay is HCT-15. Briefly: Anticancer activity against multidrug-resistant human HCT15 cells. The assay is classed as functional.

Bounds are passed on as bounds.

Usually IC50 stands for the midpoint of a concentration-inhibition curve. A lower IC50 goes with greater potency. Turning to `CC[C@@H](C)[C@H](NC(=O)[C@@H]1CCCCN1)C(=O)N[C@H](CC(=O)c1nc(C(=O)N[C@@H](Cc2ccccc2)C[C@H](C)C(=O)O)cs1)C(C)C`, the IC50 in the assay with 1A9 was 24000 nM.
On the same count and under the same terms, the value for `CC[C@@H](C)[C@H](NC(=O)[C@H]1CCCCN1)C(=O)N[C@H](CC(=O)c1nc(C(=O)N[C@@H](Cc2ccccc2)C[C@H](C)C(=O)O)cs1)C(C)C` was 23000 nM.
On to `CCC(C)[C@H](NC(=O)[C@H]1CCCCN1C)C(=O)N[C@H](CC(=O)c1nc(C(=O)N[C@@H](Cc2ccccc2)C[C@H](C)C(=O)O)cs1)C(C)C` (single isomer, unassigned), for which the half-maximal inhibitory concentration (IC50) in the assay on 1A9 amounted to 200 nM; in assay [1], 1800 nM.
As for `CCC(C)[C@H](NC(=O)[C@@H]1CCCN1)C(=O)N[C@H](CC(=O)c1nc(C(=O)N[C@@H](Cc2ccccc2)C[C@H](C)C(=O)O)cs1)C(C)C` (single isomer, unassigned), the IC50 with 1A9 is more than 33000 nM.
Molecule `CCC(C)[C@H](NC(=O)[C@@H]1CCCCN1C)C(=O)N[C@H](CC(=O)c1nc(C(=O)N[C@@H](Cc2ccccc2)C[C@H](C)C(=O)O)cs1)C(C)C` (single isomer, unassigned) came in with an IC50 in the assay with 1A9 of 25000 nM.
Regarding `CCC(C)[C@H](NC(=O)[C@@H]1CCCN1C)C(=O)N[C@H](CC(=O)c1nc(C(=O)N[C@@H](Cc2ccccc2)C[C@H](C)C(=O)O)cs1)C(C)C` (single isomer, unassigned), in the assay with 1A9, inhibition was half-maximal at 18000 nM (IC50).
In the case of `CCC(C)[C@H](NC(=O)[C@H]1CCCN1C)C(=O)N[C@H](CC(=O)c1nc(C(=O)N[C@@H](Cc2ccccc2)C[C@H](C)C(=O)O)cs1)C(C)C` (single isomer, unassigned), the IC50 turned out to be 800 nM in the assay on 1A9 and 1000 nM in assay [1].
Molecule `CCC(C)[C@H](NC(=O)[C@H]1CCCN1)C(=O)N[C@H](CC(=O)c1nc(C(=O)N[C@@H](Cc2ccccc2)C[C@H](C)C(=O)O)cs1)C(C)C` (single isomer, unassigned) registered an IC50 in the assay on 1A9 of more than 33000 nM.
`CCC(C)[C@H](NC(=O)[C@H]1CCCCN1C)C(=O)N(COC(=O)CC(C)C)[C@H](C[C@@H](OC(C)=O)c1nc(C(=O)N[C@@H](Cc2ccccc2)C[C@H](C)C(=O)O)cs1)C(C)C` (single isomer, unassigned) [TUBULYSIN D]: the IC50 in assay [2] was determined as 0.31 nM.
Molecule `COc1cc([C@@H]2c3cc4c(cc3[C@H](O)[C@H]3COC(=O)[C@H]23)OCO4)cc(OC)c1OC` [PODOFILOX] registered an IC50 with 1A9 of 3 nM.
On to `CN[C@H](C(=O)N[C@H](C(=O)N(C)[C@H](/C=C(\C)C(=O)O)C(C)C)C(C)(C)C)C(C)(C)c1ccccc1` [TALTOBULIN], for which the IC50 in the assay on 1A9 was determined as 0.03 nM; in assay [1], 1000 nM.
By GI50 is commonly meant the concentration at which growth is held to half of that of the control. The low end stands for more potent growth inhibition, the high end for less potent growth inhibition. As for `CC[C@@H](C)[C@H](NC(=O)[C@H]1CCCCN1C)C(=O)N(COC(=O)CC(C)C)[C@H](C[C@@H](OC(C)=O)c1nc(C(=O)N[C@@H](Cc2ccc(O)cc2)C[C@H](C)C(=O)O)cs1)C(C)C` [TUBULYSIN A], halving of growth in the assay on HCT-15 (GI50) required 0.12 nM.
